Bioassay records as filed in PubChem BioAssay.
aDG glyco up = alpha-DG glycosylation activation; activation, % at 10 µM; Pro5-aDG cells, alpha-DG glycosylation AlphaScreen (IIH6); 0% Pro5, 100% B10-LARGE cell signal; actives 0.22% (n = 360,000); AID 624168;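 active means activation of at least 8% versus controls, or a plate z-score of at least 8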;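 further: Pro5 are CHO cells carrying HIG-tagged alpha-DG that lacks glycosylation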
NPR1 activator = GC-A (human) enzyme activation; HEK293 GC-A cells, cGMP TR-FRET, EC30 ANP; 0% at EC30 ANP, 100% saturating ANP; actives 0.14% (n = 370,000); P16066; activation, % at 10 µM; in the data active means activation above about 40%
GASC-1 inh = blocks human GASC-1 demethylase activity; actives 0.069% (n = 330,000); inhibition, % at 2.35 µM; Q9H3R0; GST-JMJD2C(1-420) H3K9me3 demethylation, DELFIA europium;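 active means more than half of a compound's replicate wells show inhibition beyond 50%, single wells judged on their own value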;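 further: signal counts dimethyl H3K9 product captured on neutravidin plate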
Target sequence (Q9H3R0 1-420 limits assumed): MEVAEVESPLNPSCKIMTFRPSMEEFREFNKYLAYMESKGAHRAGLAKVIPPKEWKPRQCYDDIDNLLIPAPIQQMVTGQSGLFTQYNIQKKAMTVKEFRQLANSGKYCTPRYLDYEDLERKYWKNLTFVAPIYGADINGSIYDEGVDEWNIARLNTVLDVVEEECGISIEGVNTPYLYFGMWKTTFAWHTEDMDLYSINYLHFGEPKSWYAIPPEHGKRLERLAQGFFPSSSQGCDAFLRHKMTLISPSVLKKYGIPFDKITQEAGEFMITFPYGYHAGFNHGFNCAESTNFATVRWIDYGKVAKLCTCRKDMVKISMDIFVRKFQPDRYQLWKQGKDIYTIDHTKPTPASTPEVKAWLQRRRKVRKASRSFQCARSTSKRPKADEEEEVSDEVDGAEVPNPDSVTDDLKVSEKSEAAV
GC-B act = GC-B (human) receptor activation; actives 0.11% (n = 370,000); HEK293-GC-B cells, CNP EC30, cGMP TR-FRET; 0% at EC30 CNP, 100% saturating CNP; P20594; activation, % at 10 µM; AID 1920062;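 active means activation at 10 µM reaching about 35% in either raw or pattern-adjusted values, limit read from the data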
Lipid droplet = hepatic lipid droplet formation modulation; AML12 mouse hepatocytes, oleate lipid droplets, BODIPY imaging; inhibition, % at 6.5 µM; actives 0.4% (n = 240,000);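 active means lipid droplet intensity inhibited by at least 50%, with more than 500 cells counted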
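Technique: fluorescence imaging, 20x objective, two fields per well / Assay system: AML12 hepatocytes (mouse) / Measure: % inhibition of lipid droplet signal / Doses: 6.5 µM single-point dosing / Incubation: overnight exposure / Reagent: 100 µM oleic acid challenge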
NR3A LBD binder = modulates the human NR3A ligand-binding domain; NR3A LBD differential scanning fluorimetry, Tm shift; 0% = protein alone, 100% = glycine-bound protein; Tm shift relative to glycine control, % at 25 µM; actives 2.5% (n = 340,000); AID 1259313;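 active means melting temperature shift of at least 10% of the positive control shift, at one fixed dose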
Hits are given with their value; i = inactive; ? = inconclusive; nt = not tested or not shown. Most compounds without a hit are left out; they make up all but 3% or so of the library.

SMILES | aDG glyco up | NPR1 activator | GASC-1 inh | GC-B act | Lipid droplet | NR3A LBD binder
CCOC(=O)c1ccc(NC(=O)c2nc[nH]c2C(=O)NC)cc1 | i | i | i | i | i | i
Cc1c(C(=O)N2CCc3ccccc32)oc2ccccc12 | i | i | i | i | i | 14.3
Cc1ccc(NC(=O)Nc2ccc(F)c(Cl)c2)cc1 | i | i | ? | i | i | 32
CC1=C(C(=O)N2CCOCC2)C(c2ccc(Cl)cc2)NC(=S)N1 (stereo not drawn) | i | 54 | i | 61 | i | i
Cc1[nH]nc(SCC(=O)Nc2ccc(C#N)cc2)c1[N+](=O)[O-] | i | i | i | i | i | 31
CNc1ccccc1/C(O)=C(\C#N)C(=O)NCc1cccs1 | nt | i | nt | i | nt | nt
CN1CCN(c2ccc(S(=O)(=O)N3CCOCC3)cc2NC(=O)C2CCCCC2)CC1 | i | i | nt | i | nt | i
Cc1ccc(NC(=O)CSc2n[nH]c(C)c2[N+](=O)[O-])cc1 | i | i | i | i | i | i
COC(=O)C1=C(C)N(CC(C)C)C(=S)NC1c1ccc(-c2ccccc2)cc1 (stereo not drawn) | nt | i | nt | i | nt | nt
CC(C)CNC(=O)c1ccccc1NC(=O)CSCc1ccccc1 | i | i | i | i | i | 14
CC(=O)NCCNc1nc2c(-c3cccc(C(F)(F)F)c3)nnn2c2ccccc12 | i | i | i | i | i | i
O=C(Nc1ccc2ncccc2c1)c1cccc(Br)c1 | i | i | i | i | i | 22
O=C(Nc1ccc(S(=O)(=O)N2CCOCC2)cc1)c1cccc(Br)c1 | i | i | i | i | nt | 30.5
O=C(Nc1ccc2c(c1)C(=O)OC2)c1ccccc1Cl | i | i | i | i | i | i
CN1CCN(C(=O)CCn2c(=S)[nH]c3ccccc3c2=O)CC1 | i | i | nt | i | nt | nt
COC(=O)c1ccc(NC(=S)Nc2ccc(O)cc2)cc1 | i | i | i | i | i | 20
COc1ccc(C[N+]2=C(N)NC3=C(C)Cn4c(=O)n(-c5ccccc5)c(=O)n4C3C2)c(OC)c1 (stereo not drawn) | nt | i | nt | i | nt | nt
O=C(Nc1ccc(S(=O)(=O)N2CCOCC2)cc1)c1ccc([N+](=O)[O-])s1 | i | i | i | i | nt | 29.5
CC1(C)Cc2c(c(N3CCOCC3)nc3sc4c(NCC5CCCO5)nnnc4c23)CS1 (stereo not drawn) | i | i | i | 48.9 | i | i
COc1ccc(N=Nc2cnc(C)nc2-c2ccccc2)cc1 | i | i | i | i | i | i
O=C(Nc1ccc(N2CCCC2)c(S(=O)(=O)Nc2cccc(C(F)(F)F)c2)c1)c1cccs1 | i | i | i | i | i | 30
N#CC1=C(SCC(=O)NC23CC4CC(CC(C4)C2)C3)NC(=O)C(C#N)C12CCCCC2 (stereo not drawn) | i | i | i | i | i | 12.1
CCCCOc1ccc(-c2c(C#N)c(N)nc(SCC(N)=O)c2C#N)cc1 | i | i | i | i | i | 17
CC(C)Cn1c(SCC(=O)NC2CC2)nc2ccccc21 | i | i | nt | i | nt | nt
Nc1ccc(C(=O)N/N=C\C=C\c2ccc([N+](=O)[O-])cc2)cc1 | i | i | i | i | i | 15
SMILES | aDG glyco up | NPR1 activator | GASC-1 inh | GC-B act | Lipid droplet | NR3A LBD binder
CC(C)NC(=O)Nc1ccc2c(c1)C(=O)N([C@H](C)CO)C[C@H](C)[C@@H](CN(C)S(=O)(=O)c1ccccc1)O2 | i | i | i | i | nt | i
C[C@H]1CN([C@@H](C)CO)C(=O)c2cccc(NC(=O)Nc3ccc(C(F)(F)F)cc3)c2O[C@@H]1CN(C)S(=O)(=O)c1ccccc1 | i | i | nt | i | nt | 13
O=C(Nc1ccc(Nc2ccccc2)cc1)c1ccccc1 | nt | i | i | i | nt | 13
COc1ccc(OC)c(Nc2ccc(Nc3cc(OC)ccc3OC)nn2)c1 | i | i | i | i | i | i
CCOC(=O)c1c(NC(=S)Nc2ccccc2)sc2c1CC(C)(C)SC2 | i | i | i | i | i | 13.2
COc1ccc(NC(=O)c2cc(-c3cc(F)ccc3OCC3CCCO3)n[nH]2)c(C)c1 (stereo not drawn) | i | 60 | nt | 79 | nt | nt
COc1ccc2c(c1)c(-c1csc(N)n1)c(C)n2C | i | i | i | i | i | i
